Measurements: PMC7302971 (Bioorganic chemistry, 2020)
Read-outs that look alike come from different tables or passages of the source.

Key:
K-562 leukemia cells = assay: Differential Nuclear Staining; format: cell-based, human
Summary of the method: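 Cells were seeded at 10,000/well and exposed to test compound for 48 h at 1% (v/v) final DMSO. The first screen used a single concentration with controls in quadruplicate. Dose-response used 0.5–100 μM in triplicate. Controls: DMSO vehicle, hydrogen peroxide (positive), untreated (negative). Hoechst 33342 plus PI were added 2 h before automated imaging, and colocalised signal was scored as dead. […] Two-tailed t-test versus DMSO.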

CEM cells = assay: Apoptosis by annexin V-FITC/PI flow cytometry; format: cell-based, human; details: compound at CC50 (IC50) concentration, 24 h
Summary of the method: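 CEM cells were seeded in 24-well plates and held overnight at 37 °C in CO2. Medium was replaced and cells were exposed to test compound for 24 h. Controls were untreated cells and 1% DMSO. Cells were PBS-washed and spun at 500 × g for 5 min at 4 °C, then resuspended in ice-cold binding buffer with annexin V-FITC and PI. They were kept 15 min on ice in the dark, diluted, and read by flow cytometry for live and apoptotic fractions.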

HDAC4 = HDAC4 (Homo sapiens, UniProt P56524); assay: HDAC enzyme activity assay; format: biochemical; details: for remaining activity at 50 µM: read-out: Residual HDAC4 activity at 50 μM
HDAC4, sequence (P56524 648-1057 limits assumed): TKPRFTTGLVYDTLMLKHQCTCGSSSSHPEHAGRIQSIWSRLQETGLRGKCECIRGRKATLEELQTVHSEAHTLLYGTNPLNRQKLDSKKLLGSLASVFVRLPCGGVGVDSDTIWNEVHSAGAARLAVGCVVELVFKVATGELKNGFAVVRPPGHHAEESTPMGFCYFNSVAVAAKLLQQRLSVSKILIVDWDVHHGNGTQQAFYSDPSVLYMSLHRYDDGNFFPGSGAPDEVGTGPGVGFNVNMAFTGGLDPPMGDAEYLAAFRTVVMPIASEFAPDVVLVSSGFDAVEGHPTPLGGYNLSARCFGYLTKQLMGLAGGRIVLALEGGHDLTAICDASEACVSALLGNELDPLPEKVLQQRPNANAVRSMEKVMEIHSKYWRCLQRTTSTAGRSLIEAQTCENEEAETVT
Summary of the method: (§1)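 HDAC4 and HDAC8 were in-house recombinant enzymes. Each was preincubated with inhibitor, either a single 50 μM screen or serial dilutions, for 60 min at 30 °C in Tris-HCl pH 8.0/KCl/Pluronic buffer. Substrate was 20 μM Boc-Lys(trifluoroacetyl)-AMC for 60 min at 30 °C, stopped with 1.7 μM SATFMK, and developed with trypsin. AMC fluorescence was read at 350/450 nm and reported as residual activity or as IC50 from a four-parameter logistic fit.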

HDAC1 = HDAC1 (Homo sapiens, UniProt Q13547); assay: HDAC enzyme activity assay; format: biochemical
HDAC1, sequence (Q13547 whole entry): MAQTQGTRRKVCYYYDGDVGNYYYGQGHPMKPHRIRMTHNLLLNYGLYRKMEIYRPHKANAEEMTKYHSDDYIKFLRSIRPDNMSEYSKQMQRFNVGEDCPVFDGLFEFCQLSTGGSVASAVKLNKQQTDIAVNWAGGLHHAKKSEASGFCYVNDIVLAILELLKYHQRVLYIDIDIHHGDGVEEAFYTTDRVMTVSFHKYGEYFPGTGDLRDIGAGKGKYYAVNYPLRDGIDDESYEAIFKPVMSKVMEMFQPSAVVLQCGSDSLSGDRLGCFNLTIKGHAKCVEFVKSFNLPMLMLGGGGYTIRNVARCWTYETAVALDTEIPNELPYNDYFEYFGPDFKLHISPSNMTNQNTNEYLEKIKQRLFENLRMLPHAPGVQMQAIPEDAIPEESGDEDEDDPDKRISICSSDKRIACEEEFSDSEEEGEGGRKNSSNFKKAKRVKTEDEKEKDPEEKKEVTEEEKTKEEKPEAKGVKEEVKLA
Summary of the method: (§2)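 Commercial enzyme was preincubated with serial inhibitor dilutions for 60 min at 30 °C in 25 mM Tris-HCl pH 8.0, 75 mM KCl and 0.001% Pluronic F-127. Reaction was started with 50 μM Boc-Lys(acetyl)-AMC, run 60 min at 30 °C, and stopped with 4.17 μM SAHA. Trypsin (0.4 mg/ml) released AMC, read at Ex 350/Em 450 nm. IC50 came from a four-parameter logistic fit.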

HDAC8 [1] = target: T1, HDAC8 (Homo sapiens, UniProt Q9BY41); assay: HDAC enzyme activity assay; format: biochemical; details: for remaining activity at 50 µM: read-out: Residual HDAC8 activity at 50 μM
T1 sequence (Q9BY41 1-377): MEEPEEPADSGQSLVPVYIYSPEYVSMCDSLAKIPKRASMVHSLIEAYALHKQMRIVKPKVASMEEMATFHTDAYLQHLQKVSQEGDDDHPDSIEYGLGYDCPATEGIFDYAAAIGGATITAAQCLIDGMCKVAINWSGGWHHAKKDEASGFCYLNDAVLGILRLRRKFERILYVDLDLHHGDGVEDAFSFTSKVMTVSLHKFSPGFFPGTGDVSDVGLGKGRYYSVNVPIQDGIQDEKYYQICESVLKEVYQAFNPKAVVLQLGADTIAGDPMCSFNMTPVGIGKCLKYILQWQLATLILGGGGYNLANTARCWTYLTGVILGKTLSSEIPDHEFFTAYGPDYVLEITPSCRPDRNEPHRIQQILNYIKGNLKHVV
Summary of the method: as §1

HDAC6 = target: T2, HDAC6 (Homo sapiens, UniProt Q9UBN7); assay: HDAC enzyme activity assay; format: biochemical
T2 sequence (Q9UBN7 1-1215): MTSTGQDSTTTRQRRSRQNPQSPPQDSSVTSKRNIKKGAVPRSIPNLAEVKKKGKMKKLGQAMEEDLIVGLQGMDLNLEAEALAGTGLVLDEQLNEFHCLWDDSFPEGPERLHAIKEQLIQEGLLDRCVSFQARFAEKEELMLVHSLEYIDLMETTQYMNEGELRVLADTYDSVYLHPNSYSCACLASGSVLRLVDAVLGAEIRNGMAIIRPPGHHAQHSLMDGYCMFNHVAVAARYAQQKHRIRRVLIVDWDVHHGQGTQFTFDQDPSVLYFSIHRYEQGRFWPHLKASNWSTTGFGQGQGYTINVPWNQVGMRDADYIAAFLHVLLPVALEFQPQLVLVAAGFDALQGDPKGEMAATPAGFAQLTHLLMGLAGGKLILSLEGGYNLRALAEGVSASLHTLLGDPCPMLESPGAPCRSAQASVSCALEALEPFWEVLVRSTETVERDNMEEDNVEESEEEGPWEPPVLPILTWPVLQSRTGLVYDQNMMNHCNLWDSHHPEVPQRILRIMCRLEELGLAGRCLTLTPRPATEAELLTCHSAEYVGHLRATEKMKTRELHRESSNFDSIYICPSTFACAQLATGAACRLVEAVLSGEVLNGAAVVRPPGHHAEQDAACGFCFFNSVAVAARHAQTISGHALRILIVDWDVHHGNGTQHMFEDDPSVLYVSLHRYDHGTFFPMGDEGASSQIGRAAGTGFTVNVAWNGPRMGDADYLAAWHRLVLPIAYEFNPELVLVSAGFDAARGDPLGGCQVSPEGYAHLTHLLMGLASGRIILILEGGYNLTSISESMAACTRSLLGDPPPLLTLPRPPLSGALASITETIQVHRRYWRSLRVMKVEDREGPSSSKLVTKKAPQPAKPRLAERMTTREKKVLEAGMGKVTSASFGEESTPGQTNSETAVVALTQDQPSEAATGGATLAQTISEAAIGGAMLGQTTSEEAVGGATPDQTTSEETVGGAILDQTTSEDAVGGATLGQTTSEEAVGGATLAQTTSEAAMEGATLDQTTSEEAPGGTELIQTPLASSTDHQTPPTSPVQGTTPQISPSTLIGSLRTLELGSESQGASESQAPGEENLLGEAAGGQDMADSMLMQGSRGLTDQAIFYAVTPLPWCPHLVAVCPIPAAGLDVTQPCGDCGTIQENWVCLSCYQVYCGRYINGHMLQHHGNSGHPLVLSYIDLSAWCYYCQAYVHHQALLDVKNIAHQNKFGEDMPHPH
Summary of the method: as §2

HDAC8 [2] = target: T1, HDAC8; assay: Thermal shift assay; format: binding
[3] = read-out: IC50 HDAC4, HDAC panel, no unit in table, text b26: micromolar range

Row | SMILES | CC50 (K-562 leukemia cells; Homo sapiens, K562, 48 h) | live cells (CEM cells) | percent of apoptotic cells (CEM cells) | IC50 (HDAC4) | IC50 (HDAC4; [3]) | remaining activity at 50 µM (HDAC4) | IC50 (HDAC1) | IC50 (HDAC8 [1]) | remaining activity at 50 µM (HDAC8 [1]) | IC50 (HDAC6) | Thermal shift (ΔT), stabilizing effect on HDAC8 (HDAC8 [2]) | cell death at 100 μM (K-562 leukemia cells; K562, DNS assay, 48 h, 100 μM)
1 | O=C(CN1C(=O)SC(=Cc2ccccn2)C1=O)Nc1nc2ccccc2s1 [Compound P19, N-(benzo[d]thiazol-2-yl)-2-(2,4-dioxo-5-(pyridin-2-ylmethylene)thiazolidin-3-yl)acetamide] | 85.4 ± 3.25 µM | 30.86% | 60.97% | > 50 µM | > 50 µM | 97% | > 50 µM | 9.3 ± 1 µM | 22% | 17 µM | about 0.3 °C | –
2 | Cc1c(NC(=O)CN2C(=O)SC(=Cc3ccccn3)C2=O)c(=O)n(-c2ccccc2)n1C [Compound P10, N-(1,5-dimethyl-3-oxo-2-phenyl-2,3-dihydro-1H-pyrazol-4-yl)-2-(2,4-dioxo-5-(pyridin-2-ylmethylene)thiazolidin-3-yl)acetamide] | – | 29.89% | 55.19% | > 50 µM | > 50 µM | 76% | > 50 µM | 23 ± 1.1 µM | 17% | 26 µM | did not confer significant stability to the protein | 27.06% cell death at 100 μM
